Test results taken from ChEMBL document CHEMBL1629558, “Effect of electrical current on the activities of antimicrobial agents against Pseudomonas aeruginosa, Staphylococcus aureus, and Staphylococcus epidermidis biofilms” (2009).
≈ marks a conversion by molar mass, not a printed value.

Key:
Assay type in all cases: functional
Staphylococcus aureus [1] = assay: Antimicrobial activity against Staphylococcus aureus Xen 30 biofilm assessed as log10 CFU/cm'2 in bacterial count
Method in brief: (§1)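 Biofilms grown on Teflon coupons in a CDC biofilm reactor (1 ml of 10^8 CFU/ml inoculum, 37°C shaking 18 h, then 18 h at room temperature). Coupons then sat 24 h at room temperature in flow chambers with fresh medium ± drug ± direct current via graphite electrodes. Biofilm removed by vortex plus 5 min sonication, plated on blood agar (37°C, 5% CO2, 48 h). Triplicate; mean log10 CFU/cm2.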

[2] = tested on: Staphylococcus epidermidis; assay: Antimicrobial activity against Staphylococcus epidermidis Xen 43 biofilm assessed as log10 CFU/cm'2 in bacterial count; method in brief: as §1
Staphylococcus aureus [3] = assay: Antimicrobial activity against Staphylococcus aureus Xen 30 biofilm assessed as log10 CFU/cm'2 in bacterial count in presence of 200 microamperes of electric current by bioelectric effect assay
Method in brief: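 MRSA Xen 30 biofilms grown on Teflon coupons (12.5 mm) in a CDC biofilm reactor seeded with 1 ml of 10^8 CFU/ml: 18 h 37°C with shaking, then 18 h room temperature. Coupons were exposed in flow chambers to fresh medium ± antimicrobial with direct current for 24 h at room temperature. Biofilm was dislodged by vortex and sonication, then plated on blood agar. Counts are mean log10 CFU/cm2 from triplicate experiments.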

[4] = tested on: Staphylococcus epidermidis; assay: Antimicrobial activity against Staphylococcus epidermidis Xen 43 biofilm assessed as log10 CFU/cm'2 in bacterial count in presence of 2000 microamperes of electric current by bioelectric effect assay; method in brief: as §1
[5] = tested on: Staphylococcus epidermidis; assay: Antimicrobial activity against Staphylococcus epidermidis Xen 43 by broth microdilution method
[6] = tested on: Staphylococcus epidermidis; assay: Antimicrobial activity against Staphylococcus epidermidis Xen 43 biofilm assessed as log10 CFU/cm'2 in bacterial count in presence of 200 microamperes of electric current by bioelectric effect assay; method in brief: as §1
Staphylococcus aureus [7] = assay: Antimicrobial activity against Staphylococcus aureus Xen 30 biofilm assessed as log10 CFU/cm'2 in bacterial count in presence of 2000 microamperes of electric current by bioelectric effect assay; method in brief: as §1
Staphylococcus aureus [8] = assay: Antimicrobial activity against Staphylococcus aureus Xen 30 by broth microdilution method
Method in brief: (§2)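 Planktonic MICs determined by CLSI broth microdilution; strains (MRSA Xen 30, P. aeruginosa Xen 5) stored at −70°C.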

Pseudomonas aeruginosa [9] = assay: Antimicrobial activity against Pseudomonas aeruginosa Xen 5 by broth microdilution method; method in brief: as §2
Pseudomonas aeruginosa [10] = assay: Antimicrobial activity against Pseudomonas aeruginosa Xen 5 biofilm assessed as log10 CFU/cm'2 in bacterial count; method in brief: as §1
Pseudomonas aeruginosa [11] = assay: Antimicrobial activity against Pseudomonas aeruginosa Xen 5 biofilm assessed as log10 CFU/cm'2 in bacterial count in presence of 200 microamperes of electric current by bioelectric effect assay; method in brief: as §1
Staphylococcus aureus [12] = assay: Antimicrobial activity against Staphylococcus aureus Xen 30 biofilm assessed as log10 CFU/cm'2 in bacterial count in presence of 20 microamperes of electric current by bioelectric effect assay; method in brief: as §1
Pseudomonas aeruginosa [13] = assay: Antimicrobial activity against Pseudomonas aeruginosa Xen 5 biofilm assessed as log10 CFU/cm'2 in bacterial count in presence of 2000 microamperes of electric current by bioelectric effect assay; method in brief: as §1

| SMILES | log10cfu (Staphylococcus aureus [1]) | log10cfu [2] | log10cfu (Staphylococcus aureus [3]) | log10cfu [4] | MIC [5] | log10cfu [6] | log10cfu (Staphylococcus aureus [7]) | MIC (Staphylococcus aureus [8]) | MIC (Pseudomonas aeruginosa [9]) | log10cfu (Pseudomonas aeruginosa [10]) | log10cfu (Pseudomonas aeruginosa [11]) | log10cfu (Staphylococcus aureus [12]) | log10cfu (Pseudomonas aeruginosa [13]) |
| --- | --- | --- | --- | --- | --- | --- | --- | --- | --- | --- | --- | --- | --- |
| CN[C@H](CC(C)C)C(=O)N[C@H]1C(=O)N[C@@H](CC(N)=O)C(=O)N[C@H]2C(=O)N[C@H]3C(=O)N[C@H](C(=O)N[C@H](C(=O)O)c4cc(O)cc(O)c4-c4cc3ccc4O)[C@H](O)c3ccc(c(Cl)c3)Oc3cc2cc(c3O[C@@H]2O[C@H](CO)[C@@H](O)[C@H](O)[C@H]2O[C@H]2C[C@](C)(N)[C@H](O)[C@H](C)O2)Oc2ccc(cc2Cl)[C@H]1O [VANCOMYCIN] | -0.31 | 0.7 | 1.59 | 2.09 | – | – | – | – | – | – | – | – | – |
| CC[C@H]1OC(=O)[C@H](C)[C@@H](O[C@H]2C[C@@](C)(OC)[C@@H](O)[C@H](C)O2)[C@H](C)[C@@H](O[C@@H]2O[C@H](C)C[C@H](N(C)C)[C@H]2O)[C@](C)(O)C[C@@H](C)C(=O)[C@H](C)[C@@H](O)[C@]1(C)O [ERYTHROMYCIN] | -0.17 | 0.7 | – | – | 0.125 µg/mL (≈ 0.17 µM) | 2.04 | 0.27 | 0.5 µg/mL (≈ 0.681 µM) | – | – | – | – | – |
| CO[C@H]1/C=C/O[C@@]2(C)Oc3c(C)c(O)c4c(O)c(c(/C=N/N5CCN(C)CC5)c(O)c4c3C2=O)NC(=O)/C(C)=C\C=C\[C@H](C)[C@H](O)[C@@H](C)[C@@H](O)[C@@H](C)[C@H](OC(C)=O)[C@@H]1C [RIFAMPIN] | 0.86 | 0.17 | – | 2.5 | ≤ 0.125 µg/mL | – | 1.78 | 2 µg/mL (≈ 2.43 µM) | – | – | – | – | – |
| NC[C@H]1O[C@H](O[C@H]2[C@H](O)[C@@H](O[C@H]3O[C@H](CO)[C@@H](O)[C@H](N)[C@H]3O)[C@H](N)C[C@@H]2N)[C@H](N)C[C@@H]1O [TOBRAMYCIN] | 0.86 | 0.2 | – | 3.08 | 0.25 µg/mL (≈ 0.535 µM) | – | 2 | 4 µg/mL (≈ 8.56 µM) | 1 µg/mL (≈ 2.14 µM) | 1.69 | 2.48 | – | – |
| CN(C)c1ccc(O)c2c1C[C@H]1C[C@H]3[C@H](N(C)C)C(O)=C(C(N)=O)C(=O)[C@@]3(O)C(O)=C1C2=O [MINOCYCLINE] | 0.7 | -0.18 | – | – | 1 µg/mL (≈ 2.19 µM) | 3.32 | – | 4 µg/mL (≈ 8.74 µM) | – | – | – | 2.04 | – |
| CCCCCCCCCC(=O)N[C@@H](Cc1c[nH]c2ccccc12)C(=O)N[C@H](CC(N)=O)C(=O)N[C@@H](CC(=O)O)C(=O)N[C@@H]1C(=O)NCC(=O)N[C@@H](CCCN)C(=O)N[C@@H](CC(=O)O)C(=O)N[C@H](C)C(=O)N[C@@H](CC(=O)O)C(=O)NCC(=O)N[C@H](CO)C(=O)N[C@@H]([C@H](C)CC(=O)O)C(=O)N[C@@H](CC(=O)c2ccccc2N)C(=O)O[C@@H]1C | 1.63 | -0.38 | 1.94 | 1.2 | 0.125 µg/mL (≈ 0.0771 µM) | – | – | 1 µg/mL (≈ 0.617 µM) | – | – | – | – | – |
| COc1c(N2C[C@@H]3CCCN[C@@H]3C2)c(F)cc2c(=O)c(C(=O)O)cn(C3CC3)c12 [MOXIFLOXACIN] | 1.33 | -0.41 | – | 0.82 | ≤ 0.125 µg/mL | – | – | 2 µg/mL (≈ 4.98 µM) | – | – | – | 2.1 | – |
| O=C(O)c1cn(C2CC2)c2cc(N3CCNCC3)c(F)cc2c1=O [CIPROFLOXACIN] | – | – | – | – | – | – | – | – | – | -0.63 | – | – | 1.86 |
| CC(=O)NC[C@H]1CN(c2ccc(N3CCOCC3)c(F)c2)C(=O)O1 [LINEZOLID] | 0.62 | 0.22 | – | – | 1 µg/mL (≈ 2.96 µM) | 0.63 | 1.51 | – | – | – | – | – | – |
| CO/N=C(\C(=O)N[C@@H]1C(=O)N2C(C(=O)[O-])=C(C[N+]3(C)CCCC3)CS[C@H]12)c1csc(N)n1 | – | – | – | – | – | – | – | – | 2 µg/mL (≈ 4.16 µM) | 0.96 | – | – | 1.43 |
